Source: ChEMBL document CHEMBL3352430, “4-Aminopyridyl-based CYP51 inhibitors as anti-Trypanosoma cruzi drug leads with improved pharmacokinetic profile and in vivo potency” (J Med Chem, 2014)

What was measured:
[1] = Drug uptake in mouse fat at 50 mg/kg, po in 20% HP-beta-CD measured at 8 hrs post dose; format: ADME, organism-based, Adipose tissue; parameters: dose 50 mg/kg, route oral; conditions: in vivo
In short: (§1)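 Female Swiss Webster mice, 8 weeks old, given a single 50 mg/kg oral gavage dose in 20% HPβCD or 20% Kolliphor. Tissues taken from three mice at 2 and 8 h post dose. Homogenized by probe sonication in PBS (1:4 w/v), protein precipitated with acetonitrile, and compound measured by LC-MS/MS in μM.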

Intestine [2] = experiment: Drug uptake in mouse intestine at 50 mg/kg, po in 20% HP-beta-CD measured at 8 hrs post dose; format: ADME, organism-based; parameters: dose 50 mg/kg, route oral; conditions: in vivo; in short: as §1
Liver microsome [3] = experiment: Half life in human liver microsomes; format: ADME
Intestine [4] = experiment: Drug uptake in mouse intestine at 50 mg/kg, po in 20% Kolliphor measured at 8 hrs post dose; format: ADME, organism-based; parameters: dose 50 mg/kg, route oral; conditions: in vivo; in short: as §1
Lung [5] = experiment: Drug uptake in mouse lung at 50 mg/kg, po in 20% HP-beta-CD measured at 8 hrs post dose; format: ADME, organism-based; parameters: dose 50 mg/kg, route oral; conditions: in vivo; in short: as §1
Liver [6] = experiment: Drug uptake in mouse liver at 50 mg/kg, po in 20% Kolliphor measured at 8 hrs post dose; format: ADME, organism-based; parameters: dose 50 mg/kg, route oral; conditions: in vivo; in short: as §1
C2C12 = experiment: Cytotoxicity against mouse C2C12 cells up to 10 uM; format: cell-based
In short: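 Mouse C2C12 myoblasts infected with T. cruzi CA-I/72, then exposed at 24 h postinfection to compound at 10 μM down to 5 pM in 5-fold steps for 72 h at 37 °C. Cells fixed in paraformaldehyde, stained with DAPI and scored by automated imaging. Triplicate wells; uninfected and infected untreated wells as controls.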

Liver microsome [7] = experiment: Half life in rat liver microsomes; format: ADME
[8] = Drug uptake in mouse skeletal muscle at 50 mg/kg, po in 20% Kolliphor measured at 8 hrs post dose; format: ADME, organism-based, Muscle tissue; parameters: dose 50 mg/kg, route oral; conditions: in vivo; in short: as §1
Liver [9] = experiment: Half life in mouse liver microsomes; format: ADME
[10] = Drug uptake in mouse fat at 50 mg/kg, po in 20% Kolliphor measured at 8 hrs post dose; format: ADME, organism-based, Adipose tissue; parameters: dose 50 mg/kg, route oral; conditions: in vivo; in short: as §1
Trypanosoma cruzi [11] = experiment: Antitrypanosomal activity against Trypanosoma cruzi Y luc infected in mouse assessed as inhibition of parasitemia at 40 mg/kg, ip bid in 60% DMSO administered for 4 consecutive days starting on day 3 of infection measured on day 7 post infection relative to vehicle-treated control
Heart [12] = experiment: Drug uptake in mouse heart at 50 mg/kg, po in 20% Kolliphor measured at 8 hrs post dose; format: ADME, organism-based; parameters: dose 50 mg/kg, route oral; conditions: in vivo; in short: as §1
Lung [13] = experiment: Drug uptake in mouse lung at 50 mg/kg, po in 20% Kolliphor measured at 8 hrs post dose; format: ADME, organism-based; parameters: dose 50 mg/kg, route oral; conditions: in vivo; in short: as §1
Trypanosoma cruzi [14] = experiment: Antitrypanosomal activity against Trypanosoma cruzi Y luc infected in mouse assessed as inhibition of parasitemia at 25 mg/kg, po bid in 20% Kolliphor administered for 4 consecutive days starting on day 3 of infection measured on day 7 post infection relative to vehicle-treated control; format: functional
In short: (§2)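 Female Swiss Webster mice, 8 weeks old, infected ip with 10^5 T. cruzi Y luc trypomastigotes. Only mice with detectable luminescence on day 3 were treated. Compound given by oral gavage bid for four days, as a suspension in 20% HPβCD or a solution in 20% Kolliphor, five mice per group. Vehicle group and benznidazole 50 mg/kg served as controls. On day 7, mice were injected ip with 150 mg/kg d-luciferin and imaged after 5 min under isoflurane. Percent inhibition calculated against untreated mice; two-tailed paired t test.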

Heart [15] = experiment: Drug uptake in mouse heart at 50 mg/kg, po in 20% HP-beta-CD measured at 8 hrs post dose; format: ADME, organism-based; parameters: dose 50 mg/kg, route oral; conditions: in vivo; in short: as §1
[16] = Drug uptake in mouse skeletal muscle at 50 mg/kg, po in 20% HP-beta-CD measured at 8 hrs post dose; format: ADME, organism-based, Muscle tissue; parameters: dose 50 mg/kg, route oral; conditions: in vivo; in short: as §1
Liver [17] = experiment: Drug uptake in mouse liver at 50 mg/kg, po in 20% HP-beta-CD measured at 8 hrs post dose; format: ADME, organism-based; parameters: dose 50 mg/kg, route oral; conditions: in vivo; in short: as §1
Cytochrome P450 2C9 = Cytochrome P450 2C9 (Homo sapiens, UniProt P11712); experiment: Inhibition of CYP2C9 in human liver microsomes at 1 uM; format: ADME
Cytochrome P450 3A4 = Cytochrome P450 3A4 (Homo sapiens, UniProt P08684); experiment: Inhibition of CYP3A4 in human liver microsomes at 1 uM; format: ADME
[18] = target: Sterol 14-alpha demethylase (Trypanosoma cruzi (strain CL Brener), UniProt Q7Z1V1); experiment: Binding affinity to Trypanosoma cruzi CYP51 by UV-vis titration method; conditions: read-out: Kd(app)
Trypanosoma cruzi [19] = experiment: Antitrypanosomal activity against Trypanosoma cruzi amastigotes infected in mouse C2C12 cells after 72 hrs by DAPI staining method; format: functional, organism-based; conditions: C2C12, 72 h
Trypanosoma cruzi [20] = experiment: Antitrypanosomal activity against Trypanosoma cruzi Y luc infected in mouse assessed as inhibition of parasitemia at 50 mg/kg, po bid in 20% Kolliphor administered for 4 consecutive days starting on day 3 of infection measured on day 7 post infection relative to vehicle-treated control; format: functional; in short: as §2
Cytochrome P450 1A2 = target: T1, Cytochrome P450 1A2 (Homo sapiens, UniProt P05177); experiment: Inhibition of CYP1A2 in human liver microsomes at 1 uM; format: ADME
T1 sequence (P05177 whole entry): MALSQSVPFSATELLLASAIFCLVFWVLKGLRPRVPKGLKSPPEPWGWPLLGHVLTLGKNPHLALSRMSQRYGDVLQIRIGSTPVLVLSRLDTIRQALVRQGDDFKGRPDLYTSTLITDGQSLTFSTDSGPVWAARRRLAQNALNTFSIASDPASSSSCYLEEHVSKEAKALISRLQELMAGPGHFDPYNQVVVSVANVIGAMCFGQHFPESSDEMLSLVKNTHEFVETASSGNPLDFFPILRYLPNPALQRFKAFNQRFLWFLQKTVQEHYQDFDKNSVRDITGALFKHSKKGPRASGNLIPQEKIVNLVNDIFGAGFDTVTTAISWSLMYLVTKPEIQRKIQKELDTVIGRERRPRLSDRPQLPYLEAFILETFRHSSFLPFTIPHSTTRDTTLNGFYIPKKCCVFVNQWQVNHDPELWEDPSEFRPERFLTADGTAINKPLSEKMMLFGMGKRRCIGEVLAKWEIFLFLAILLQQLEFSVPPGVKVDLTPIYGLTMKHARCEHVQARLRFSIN

Cytochrome P450 2D6 = Cytochrome P450 2D6 (Homo sapiens, UniProt P10635); experiment: Inhibition of CYP2D6 in human liver microsomes at 1 uM; format: ADME
[21] = Cmax in mouse at 50 mg/kg, po in 20% Kolliphor; format: ADME, organism-based; parameters: dose 50 mg/kg, route oral; conditions: in vivo
In short: (§3)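 Female Swiss Webster mice, 8 weeks old, given one oral gavage dose of 50 mg/kg as a 10 mg/mL preparation in the named vehicle (20% HPβCD suspension or 20% Kolliphor). Plasma sampled at about 0.25, 0.5, 1, 2, 4, 6, 8, 12 and 24 h, n = 3 per time point. Protein precipitated with 5 volumes acetonitrile, filtered, then LC-MS/MS. Values are averages of three mice.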

[22] = Half life in mouse at 50 mg/kg, po in 20% Kolliphor; format: ADME, organism-based; parameters: dose 50 mg/kg, route oral; conditions: in vivo; in short: as §3
[23] = Tmax in mouse at 50 mg/kg, po in 20% Kolliphor; format: ADME, organism-based; parameters: dose 50 mg/kg, route oral; conditions: in vivo; in short: as §3
[24] = Clearance in mouse at 50 mg/kg, po in 20% Kolliphor; format: ADME, organism-based; parameters: dose 50 mg/kg, route oral; conditions: in vivo; in short: as §3
[25] = AUClast in mouse at 50 mg/kg, po in 20% Kolliphor; format: ADME, organism-based; parameters: time 0 - last, dose 50 mg/kg, route oral; conditions: plasma; in short: as §3

Chain of Sterol 14-alpha demethylase (Q7Z1V1 whole entry): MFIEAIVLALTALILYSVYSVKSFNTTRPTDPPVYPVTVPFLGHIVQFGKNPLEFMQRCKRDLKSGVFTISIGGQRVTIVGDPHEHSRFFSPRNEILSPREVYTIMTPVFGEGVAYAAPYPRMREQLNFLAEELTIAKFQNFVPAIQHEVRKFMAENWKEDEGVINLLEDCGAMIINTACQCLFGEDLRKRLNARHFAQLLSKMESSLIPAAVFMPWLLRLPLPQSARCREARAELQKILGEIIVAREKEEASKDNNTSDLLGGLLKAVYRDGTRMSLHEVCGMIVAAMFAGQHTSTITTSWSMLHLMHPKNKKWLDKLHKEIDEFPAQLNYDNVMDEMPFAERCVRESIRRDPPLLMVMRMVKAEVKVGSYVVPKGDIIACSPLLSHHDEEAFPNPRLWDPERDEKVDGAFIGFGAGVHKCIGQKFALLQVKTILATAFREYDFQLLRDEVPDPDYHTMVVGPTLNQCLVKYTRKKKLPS
Chain of Cytochrome P450 2D6 (P10635 whole entry): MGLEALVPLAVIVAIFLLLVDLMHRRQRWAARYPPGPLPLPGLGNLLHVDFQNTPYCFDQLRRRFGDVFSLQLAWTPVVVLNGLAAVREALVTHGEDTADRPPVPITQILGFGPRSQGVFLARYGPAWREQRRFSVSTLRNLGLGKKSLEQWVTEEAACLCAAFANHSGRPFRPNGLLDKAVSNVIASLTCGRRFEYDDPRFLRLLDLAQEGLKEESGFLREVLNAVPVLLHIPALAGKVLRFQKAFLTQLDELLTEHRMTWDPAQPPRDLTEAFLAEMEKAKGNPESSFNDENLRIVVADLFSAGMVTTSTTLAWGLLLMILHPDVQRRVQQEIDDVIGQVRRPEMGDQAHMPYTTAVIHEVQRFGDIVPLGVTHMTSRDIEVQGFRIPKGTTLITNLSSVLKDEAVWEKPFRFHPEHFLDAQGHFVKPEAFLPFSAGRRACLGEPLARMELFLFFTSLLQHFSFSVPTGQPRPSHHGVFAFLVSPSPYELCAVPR
Chain of Cytochrome P450 3A4 (P08684 whole entry): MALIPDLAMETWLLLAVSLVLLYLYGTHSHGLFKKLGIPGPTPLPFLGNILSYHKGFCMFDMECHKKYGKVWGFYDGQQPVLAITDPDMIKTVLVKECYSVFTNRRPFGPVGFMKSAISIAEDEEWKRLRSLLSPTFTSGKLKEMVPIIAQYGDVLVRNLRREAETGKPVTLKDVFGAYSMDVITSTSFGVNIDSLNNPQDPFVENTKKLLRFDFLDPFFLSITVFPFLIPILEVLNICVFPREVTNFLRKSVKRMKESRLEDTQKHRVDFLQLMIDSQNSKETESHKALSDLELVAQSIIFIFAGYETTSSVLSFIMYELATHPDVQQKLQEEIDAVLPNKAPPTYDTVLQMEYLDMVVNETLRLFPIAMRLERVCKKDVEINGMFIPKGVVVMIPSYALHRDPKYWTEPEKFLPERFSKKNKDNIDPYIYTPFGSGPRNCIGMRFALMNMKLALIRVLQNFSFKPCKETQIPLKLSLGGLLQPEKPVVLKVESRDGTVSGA
Chain of Cytochrome P450 2C9 (P11712 whole entry): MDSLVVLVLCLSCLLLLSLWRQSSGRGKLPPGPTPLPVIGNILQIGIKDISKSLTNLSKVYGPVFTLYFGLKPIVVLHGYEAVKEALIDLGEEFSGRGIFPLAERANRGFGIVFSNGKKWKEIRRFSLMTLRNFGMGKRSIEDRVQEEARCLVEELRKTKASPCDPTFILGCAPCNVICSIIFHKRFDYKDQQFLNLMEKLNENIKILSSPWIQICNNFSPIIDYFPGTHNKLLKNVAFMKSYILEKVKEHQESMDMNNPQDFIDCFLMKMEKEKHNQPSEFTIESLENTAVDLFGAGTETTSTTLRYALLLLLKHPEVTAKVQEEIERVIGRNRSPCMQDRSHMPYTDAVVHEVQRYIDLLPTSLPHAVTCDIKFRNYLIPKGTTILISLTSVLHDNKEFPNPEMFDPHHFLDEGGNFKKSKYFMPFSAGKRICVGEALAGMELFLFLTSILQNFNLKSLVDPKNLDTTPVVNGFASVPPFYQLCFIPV

Structure (SMILES) | Drug uptake [1] | Drug uptake (Intestine [2]) | t1/2 (Liver microsome [3]) | Drug uptake (Intestine [4]) | Drug uptake (Lung [5]) | Drug uptake (Liver [6]) | t1/2 (Liver microsome [7]) | Drug uptake [8] | t1/2 (Liver [9]) | Drug uptake [10] | Drug uptake (Heart [12]) | Drug uptake (Lung [13]) | Drug uptake (Heart [15]) | Drug uptake [16] | Drug uptake (Liver [17]) | Activity (C2C12) | inhibition in vivo at 40 mg/kg (Trypanosoma cruzi [11]) | inhibition in vivo at 25 mg/kg (Trypanosoma cruzi [14]) | inhibition in vivo at 50 mg/kg (Trypanosoma cruzi [20]) | also measured
O=C(N[C@H](Cc1c[nH]c2ccccc12)C(=O)Nc1ccncc1)c1ccc(-c2cccc(C(F)(F)F)c2)cc1F | Active | Active | 33 min | Active | Active | Active | 31 min | Active | 51 min | Active | Active | Active | Active | Active | Active | Non-toxic | 98.5% | 74.7% | 99.2% | inhibition (INH) (Cytochrome P450 2C9): 92%; inhibition (INH) (Cytochrome P450 3A4): 7%; Kd [18]: 80 nM; EC50 (Trypanosoma cruzi [19]): 39 nM; inhibition (INH) (Cytochrome P450 1A2): -16%; inhibition (INH) (Cytochrome P450 2D6): 14%
O=C(N[C@H](Cc1c[nH]c2ccccc12)C(=O)Nc1ccncc1)c1ccc(N2CCN(c3cccc(Cl)c3)CC2)cc1F | Active | Active |  | Active | Active | Active | 21 min | Active | 33 min | Active | Active | Active | Active | Active | Active | Non-toxic |  | 73.6% | 97.6% | 
CC(=O)N1CCN(c2ccc(C(=O)N[C@H](Cc3c[nH]c4ccccc34)C(=O)Nc3ccncc3)c(F)c2)CC1 | Active | Active | 64 min | Active | Active | Active | 18 min | Active | 13 min | Active | Active | Active | Active | Active | Active | Non-toxic | 52% |  |  | 
O=C(N[C@H](Cc1c[nH]c2ccccc12)C(=O)Nc1ccncc1)c1ccc(-c2cccc(F)c2)cc1F | Active | Active |  | Active | Active | Active | 20 min | Active |  | Active | Active | Active | Active | Active | Active | Non-toxic | 51.6% | 47.4% | 71.3% | 

More lines, main results first:

Drug uptake [1] | Drug uptake (Intestine [2]) | t1/2 (Liver microsome [3]) | Drug uptake (Intestine [4]) | Drug uptake (Lung [5]) | Drug uptake (Liver [6]) | t1/2 (Liver microsome [7]) | Drug uptake [8] | t1/2 (Liver [9]) | Drug uptake [10] | Drug uptake (Heart [12]) | Drug uptake (Lung [13]) | Drug uptake (Heart [15]) | Drug uptake [16] | Drug uptake (Liver [17]) | Structure (SMILES) | Activity (C2C12) | inhibition in vivo at 40 mg/kg (Trypanosoma cruzi [11]) | inhibition in vivo at 25 mg/kg (Trypanosoma cruzi [14]) | inhibition in vivo at 50 mg/kg (Trypanosoma cruzi [20]) | also measured
Active | Active | 15 min | Active | Active | Active | 39 min | Active | 67 min | Active | Active | Active | Active | Active | Active | O=C(N[C@H](Cc1c[nH]c2ccccc12)C(=O)Nc1ccncc1)c1ccc(-c2ccc(OCc3ccc(F)cc3)c(F)c2)cc1F | Non-toxic | 96.9% | 75.6% |  | 
Active | Active |  | Active | Active | Active |  | Active |  | Active | Active | Active | Active | Active | Active | O=C(N[C@H](Cc1c[nH]c2ccccc12)C(=O)Nc1ccncc1)c1ccc(-c2cc(F)ccc2F)cc1F | Non-toxic | 35.4% | 72.2% |  | 
Active | Active |  | Active | Active | Active |  | Active |  | Active | Active | Active | Active | Active | Active | O=C(N[C@H](Cc1c[nH]c2ccccc12)C(=O)Nc1ccncc1)c1ccc(-c2ccc(F)c(F)c2)cc1F | Non-toxic | 83.6% | 41.5% | 78.5% | Cmax [21]: 3.71 µM; half-life [22]: 197 min; Tmax [23]: 120 min; CL/F [24]: 53.8 mL/min/kg; AUC(0-t) [25]: 32.5 µM·h
